According to PMC9298202 (Chemmedchem, 2021):
Where two headings read alike, the source gives them in different places.

Experiments:
Type in all cases: cell-based
[1] = system: Trypanosoma cruzi SN3 epimastigote forms; test: Epimastigote assay, T. cruzi SN3; conditions: for Selectivity index Epimastigote forms: T. cruzi SN3, IC50 Vero cell toxicity/IC50 activity; for IC50: Trypanosoma cruzi, read-out: Activity IC50 Epimastigote forms
How it was run: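 SN3 epimastigotes (Rhodnius prolixus isolate, Colombia) were grown at 28 °C in Grace's Insect Medium + 10% inactivated FBS. Exponential-phase cells were plated at 5×10^4 parasites/well with test compound in MTL medium at 100, 50, 25, 12,5 and 6,25 µM. Counts after 72 h used a Neubauer chamber. IC50 came from linear regression of Kc values; SI = Vero IC50/epimastigote IC50.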

J774.2 macrophages = test: Cytotoxicity in J774.2 macrophages; conditions: read-out: Toxicity in macrophages IC50
[2] = system: Leishmania infantum promastigote forms; test: In vitro activity on promastigote; conditions: for Selectivity index Promastigote forms: L. infantum, IC50 macrophages toxicity/IC50 activity; for IC50: Leishmania infantum, read-out: Activity IC50 Promastigote forms
[3] = system: Leishmania donovani promastigote forms; test: In vitro activity on promastigote; conditions: for Selectivity index Promastigote forms: L. donovani, IC50 macrophages toxicity/IC50 activity; for IC50: Leishmania donovani, read-out: Activity IC50 Promastigote forms
How it was run: (§1)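 Extracellular promastigotes were tested at 1, 10, 25 and 200 µM, and IC50 was derived by linear regression from Kc values, averaging four determinations.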

Vero cells = test: Cytotoxicity in Vero cells; conditions: read-out: Vero cells toxicity IC50
How it was run: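 Vero cells were grown in RPMI + 10% inactivated FBS at 37 °C in humidified 5% CO2. They were resuspended at 1×10^5 cells/mL, cultured 2 days, then given fresh medium with test compound for 72 h. Viability was read by flow cytometry. IC50 was derived by linear regression from Kc values; results average four determinations.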

[4] = system: Leishmania braziliensis promastigote forms; test: In vitro activity on promastigote; conditions: for Selectivity index Promastigote forms: L. braziliensis, IC50 macrophages toxicity/IC50 activity; for IC50: Leishmania braziliensis, read-out: Activity IC50 Promastigote forms
How it was run: as §1

[5] = system: Trypanosoma cruzi SN3 trypomastigote forms; test: Trypomastigote activity, T. cruzi SN3; conditions: for Selectivity index Trypomastigote forms: T. cruzi SN3, IC50 Vero cell toxicity/IC50 activity; for IC50: Trypanosoma cruzi, read-out: Activity IC50 Trypomastigote forms
[6] = system: Trypanosoma cruzi SN3 amastigote forms; test: Amastigote assay, T. cruzi SN3; conditions: for Selectivity index Amastigote forms: T. cruzi SN3, IC50 Vero cell toxicity/IC50 activity; for IC50: Trypanosoma cruzi, read-out: Activity IC50 Amastigote forms
How it was run: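 Vero cells in RPMI + 10% inactivated FBS (37 °C, 5% CO2) were seeded at 1×10^4 cells/well on coverslips for 2 days. They were infected 10:1 with SN3 metacyclic forms, obtained by 12-day culture of epimastigotes at 28 °C in modified Grace's medium (~40% metacyclic). After 24 h, cells were washed and exposed to 6.25–100 µM for 72 h. Giemsa-stained amastigotes were counted; IC50 from four determinations; SI used Vero IC50.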

[7] = system: Leishmania braziliensis amastigote forms; test: In vitro activity on amastigote; conditions: for Selectivity index Amastigote forms: L. braziliensis, IC50 macrophages toxicity/IC50 activity; for IC50: Leishmania braziliensis, read-out: Activity IC50 Amastigote forms
How it was run: (§2)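 J774.2 macrophages were infected with promastigotes, which became intracellular amastigotes within 1 day; test compounds were then added. IC50 came from linear regression of Kc values at 1, 10, 25 and 200 µM, averaging four determinations.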

[8] = system: Leishmania infantum amastigote forms; test: In vitro activity on amastigote; conditions: for Selectivity index Amastigote forms: L. infantum, IC50 macrophages toxicity/IC50 activity; for IC50: Leishmania infantum, read-out: Activity IC50 Amastigote forms
[9] = system: Leishmania donovani amastigote forms; test: In vitro activity on amastigote; conditions: for Selectivity index Amastigote forms: L. donovani, IC50 macrophages toxicity/IC50 activity; for IC50: Leishmania donovani, read-out: Activity IC50 Amastigote forms
How it was run: as §2

[10] = Chlorocebus sabaeus, Vero, 72 h
[11] = J774.2 macrophages after 72 h of culture (Table 1)
[12] = Vero cells after 72 h of culture

Compound: Clc1ccc(NCCCn2ccnc2)nn1 [1 d, N ‐(3‐(1H‐imidazol‐1‐yl)propyl)‐6‐chloropyridazin‐3‐amine]
- Selectivity index Epimastigote forms [1]: 3 (3)
- IC50 [1]: 11.8 ± 0.6 µM
- IC50 (J774.2 macrophages; Mus musculus, J774.2, 72 h): 19.3 ± 1.1 µM
- Selectivity index Promastigote forms [2]: 1 (1)
- IC50 [2]: 15.3 ± 0.5 µM
- Selectivity index Promastigote forms [3]: 1 (1)
- IC50 [3]: 20.6 ± 2.3 µM
- IC50 (Vero cells; [10]): 33.2 ± 2.8 µM
- Selectivity index Promastigote forms [4]: 1
- IC50 [4]: 13.5 ± 0.3 µM

Compound: N‐ [2‐(1H‐imidazol‐4‐yl)ethylamino]pyrazine [4 a]
- IC50 (J774.2 macrophages; [11]): 21.9 ± 1.5 µM
- IC50 (Vero cells; [12]): 31 ± 2.6 µM

Compound: O=C(Cn1ccnc1[N+](=O)[O-])NCc1ccccc1 [BNZ, benznidazole, reference compound]
- Selectivity index Epimastigote forms [1]: 0.9
- IC50 [1]: 15.8 ± 1.1 µM
- IC50 (Vero cells; [10]): 13.6 ± 0.9 µM
- Selectivity index Trypomastigote forms [5]: 2.2
- IC50 [5]: 6.2 ± 0.7 µM
- Selectivity index Amastigote forms [6]: 0.6
- IC50 [6]: 23.3 ± 4.6 µM

Compound: c1ccc2[nH]c(CCNc3nnc(NCCc4nc5ccccc5[nH]4)c4ccccc34)nc2c1 [2 a, N 1,N4‐bis[2‐(1H‐benzo[d]imidazol‐2‐yl)ethyl]phthalazine‐1,4‐diamine]
- Selectivity index Epimastigote forms [1]: 1 (1)
- IC50 [1]: 33.5 ± 1.6 µM
- IC50 (J774.2 macrophages; Mus musculus, J774.2, 72 h): 18.7 ± 1 µM
- Selectivity index Promastigote forms [2]: 1(1)
- IC50 [2]: 19.9 ± 1.4 µM
- Selectivity index Promastigote forms [3]: 4
- IC50 [3]: 4.4 ± 0.2 µM
- IC50 (Vero cells; [10]): 38.7 ± 1.7 µM
- Selectivity index Amastigote forms [7]: 4
- IC50 [7]: 4.4 ± 0.3 µM
- Selectivity index Promastigote forms [4]: 3
- IC50 [4]: 5.8 ± 0.2 µM

Compound: c1ccc2c(NCCc3c[nH]cn3)nncc2c1 [1 e, 1‐[2‐(1H‐imidazol‐4‐yl)ethylamino]phthalazine]
- Selectivity index Epimastigote forms [1]: 21
- IC50 [1]: 16.5 ± 0.6 µM
- IC50 (J774.2 macrophages; Mus musculus, J774.2, 72 h): 63.9 ± 3.6 µM
- Selectivity index Promastigote forms [2]: 6
- IC50 [2]: 10.2 µM
- Selectivity index Promastigote forms [3]: 7
- IC50 [3]: 9.6 ± 1.3 µM
- IC50 (Vero cells; [10]): 350 ± 7.7 µM
- Selectivity index Trypomastigote forms [5]: 22
- IC50 [5]: 15.9 ± 1.2 µM
- Selectivity index Amastigote forms [7]: 8
- IC50 [7]: 8.1 ± 0.4 µM
- Selectivity index Amastigote forms [8]: 9
- IC50 [8]: 7.4 ± 0.3 µM
- Selectivity index Amastigote forms [9]: 6
- IC50 [9]: 10.8 ± 1.1 µM
- Selectivity index Amastigote forms [6]: 24
- IC50 [6]: 14.7 ± 1.1 µM
- Selectivity index Promastigote forms [4]: 4
- IC50 [4]: 14.5 ± 1.3 µM

Compound: c1cnc(NCCCCCn2ccnc2)cn1 [4 d, N ‐(5‐(1H‐imidazol‐1‐yl)pentyl)pyrazin‐2‐amine]
- Selectivity index Epimastigote forms [1]: 2 (2)
- IC50 [1]: 23.3 ± 0.7 µM
- IC50 (J774.2 macrophages; Mus musculus, J774.2, 72 h): 22 ± 1.7 µM
- Selectivity index Promastigote forms [2]: 4
- IC50 [2]: 5.8 ± 0.3 µM
- Selectivity index Promastigote forms [3]: 6
- IC50 [3]: 3.8 ± 0.3 µM
- IC50 (Vero cells; [10]): 37.2 ± 1.2 µM
- Selectivity index Amastigote forms [7]: 5
- IC50 [7]: 4.1 ± 0.3 µM
- Selectivity index Amastigote forms [8]: 5
- IC50 [8]: 4 ± 0.4 µM
- Selectivity index Amastigote forms [9]: 11
- IC50 [9]: 1.9 µM
- Selectivity index Promastigote forms [4]: 6
- IC50 [4]: 3.7 ± 0.1 µM

Compound: Clc1nnc(NCCc2nc3ccccc3[nH]2)c2ccccc12 [2 b, N‐ [2‐(1H‐benzo[d]imidazol‐2‐yl)ethyl]‐4‐chlorophthalazin‐1‐amine]
- Selectivity index Epimastigote forms [1]: 1 (1)
- IC50 [1]: 30 ± 0.8 µM
- IC50 (J774.2 macrophages; Mus musculus, J774.2, 72 h): 25.2 ± 1.7 µM
- Selectivity index Promastigote forms [2]: 1(1)
- IC50 [2]: 24.5 ± 2.5 µM
- Selectivity index Promastigote forms [3]: 2
- IC50 [3]: 10.7 ± 0.4 µM
- IC50 (Vero cells; [10]): 35 µM
- Selectivity index Amastigote forms [7]: 5
- IC50 [7]: 5.3 ± 0.4 µM
- Selectivity index Promastigote forms [4]: 4
- IC50 [4]: 6.1 ± 0.5 µM

Compound: 1‐[3‐(imidazol‐1‐yl)propylamino]pyridazine [1 b]
- IC50 (J774.2 macrophages; [11]): 18.6 ± 1 µM
- IC50 (Vero cells; [12]): 43.6 ± 2.7 µM

Compound: c1ccc2c(NCCc3cn4ccccc4n3)nnc(NCCc3cn4ccccc4n3)c2c1 [2 c, N 1,N4‐bis(2‐(imidazo[1,2‐a]pyridin‐2‐yl)ethyl)phthalazine‐1,4‐diamine]
- Selectivity index Epimastigote forms [1]: 1 (1)
- IC50 [1]: 20.1 ± 1.3 µM
- IC50 (J774.2 macrophages; Mus musculus, J774.2, 72 h): 2.4 ± 0.1 µM
- IC50 [2]: 18.7 ± 1.4 µM
- IC50 [3]: 22.4 ± 1.3 µM
- IC50 (Vero cells; [10]): 19.6 ± 0.7 µM
- IC50 [4]: 14.7 ± 0.6 µM

Compound: c1cnc(NCCCCn2ccnc2)cn1 [4 c, N ‐(4‐(1H‐imidazol‐1‐yl)butyl)pyrazin‐2‐amine]
- Selectivity index Epimastigote forms [1]: 2 (2)
- IC50 [1]: 17.9 ± 1.1 µM
- IC50 (J774.2 macrophages; Mus musculus, J774.2, 72 h): 22.3 ± 2.3 µM
- Selectivity index Promastigote forms [2]: 2
- IC50 [2]: 9.6 ± 0.8 µM
- Selectivity index Promastigote forms [3]: 3
- IC50 [3]: 7.4 ± 0.4 µM
- IC50 (Vero cells; [10]): 29.8 ± 1.6 µM
- Selectivity index Amastigote forms [7]: 3
- IC50 [7]: 7.7 ± 0.5 µM
- Selectivity index Amastigote forms [8]: 4
- IC50 [8]: 5.8 ± 0.2 µM
- Selectivity index Amastigote forms [9]: 4
- IC50 [9]: 5.5 ± 0.3 µM
- Selectivity index Promastigote forms [4]: 2
- IC50 [4]: 10.7 ± 1.1 µM

Compound: c1ccc2c(NCCc3c[nH]cn3)ncnc2c1 [3 a, N ‐[2‐(1H‐imidazol‐4‐yl)ethyl]‐quinazolin‐4‐amine]
- Selectivity index Epimastigote forms [1]: 4
- IC50 [1]: 25.9 ± 1.2 µM
- IC50 (J774.2 macrophages; Mus musculus, J774.2, 72 h): 65.2 ± 3.3 µM
- Selectivity index Promastigote forms [2]: 2
- IC50 [2]: 27.7 ± 3 µM
- Selectivity index Promastigote forms [3]: 3
- IC50 [3]: 20.4 ± 2 µM
- IC50 (Vero cells; [10]): 112 ± 4.8 µM
- Selectivity index Trypomastigote forms [5]: 26
- IC50 [5]: 4.3 ± 0.3 µM
- Selectivity index Amastigote forms [7]: 3
- IC50 [7]: 18.9 ± 1.6 µM
- Selectivity index Amastigote forms [6]: 17
- IC50 [6]: 6.7 ± 0.8 µM
- Selectivity index Promastigote forms [4]: 2
- IC50 [4]: 29.1 ± 2.3 µM

Compound: Clc1ccc(NCCc2c[nH]cn2)nn1 [1 c, N ‐(2‐(1H‐imidazol‐4‐yl)ethyl)‐6‐chloropyridazin‐3‐amine]
- Selectivity index Epimastigote forms [1]: 1 (1)
- IC50 [1]: 30.5 ± 2.7 µM
- IC50 (J774.2 macrophages; Mus musculus, J774.2, 72 h): 17.1 ± 1.7 µM
- Selectivity index Promastigote forms [2]: 1 (1)
- IC50 [2]: 19.9 ± 1.1 µM
- IC50 [3]: 57.4 ± 4.1 µM
- IC50 (Vero cells; [10]): 39.6 ± 0.9 µM
- Selectivity index Promastigote forms [4]: 1 (1)
- IC50 [4]: 28.1 ± 0.4 µM

Compound: Glucantime [reference compound]
- IC50 (J774.2 macrophages; [11]): 15.2 ± 1 µM

Compound: Clc1nnc(NCCc2cn3ccccc3n2)c2ccccc12 [2 d, 4‐chloro‐N‐(2‐(imidazo[1,2‐a]pyridin‐2‐yl)ethyl)phthalazin‐1‐amine]
- Selectivity index Epimastigote forms [1]: 1 (1)
- IC50 [1]: 19.6 ± 0.8 µM
- IC50 (J774.2 macrophages; Mus musculus, J774.2, 72 h): 2.4 ± 0.3 µM
- IC50 [2]: 21.8 ± 2.3 µM
- IC50 [3]: 11.9 ± 0.7 µM
- IC50 (Vero cells; [10]): 23.8 ± 2.1 µM
- IC50 [4]: 26.6 ± 5.4 µM
